ChEMBL document CHEMBL3826891, “Cupriphilic compounds to aid in proteasome inhibition” (Bioorg Med Chem Lett, 2016)
Active and inactive are the calls of the source. No cut-off for these calls is given here.

Tests used:
[1] = molecular target: T1, Proteasome Macropain subunit MB1 (Homo sapiens) (UniProt P28074); assay: Inhibition of chymotrypsin like activity of 20S proteasome (unknown origin) using suc-leu-leu-val-tyr-AMC as substrate at 10 uM after 40 mins in presence of 1 uM copper by fluorescence assay
T1 sequence (whole entry): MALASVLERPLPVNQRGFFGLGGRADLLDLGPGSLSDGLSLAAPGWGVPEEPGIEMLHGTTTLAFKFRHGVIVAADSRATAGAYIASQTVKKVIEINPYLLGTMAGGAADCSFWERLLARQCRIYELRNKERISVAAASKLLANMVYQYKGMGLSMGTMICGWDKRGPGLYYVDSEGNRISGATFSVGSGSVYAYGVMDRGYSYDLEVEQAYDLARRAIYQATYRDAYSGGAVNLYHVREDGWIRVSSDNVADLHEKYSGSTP
How it was run: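 Compound in DMSO, final DMSO below 2%, at 10 µM. Premixed with 1 µM copper chloride in 50 mM Tris pH 7.6 for 40 min with gentle shaking to allow chelation. 20S proteasome and suc-Leu-Leu-Val-Tyr-AMC were then added and incubated 2 h at 37 °C. Substrate cleavage rate was read as fluorescence at 340 nm excitation and 460 nm emission.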

[2] = molecular target: T1, Proteasome Macropain subunit MB1 (Homo sapiens); assay: Inhibition of chymotrypsin like activity of 20S proteasome (unknown origin) using suc-leu-leu-val-tyr-AMC as substrate at 10 uM after 40 mins in presence of nickel by fluorescence assay
How it was run: (§1)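 To test metal selectivity, the chloride of nickel, calcium, iron or zinc replaced copper and was premixed with compound for 40 min with shaking in 50 mM Tris pH 7.6. 20S proteasome and suc-LLVY-AMC were then added and incubated 2 h at 37 °C. Cleavage was read by fluorescence at 340 nm excitation and 460 nm emission.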

[3] = molecular target: T1, Proteasome Macropain subunit MB1 (Homo sapiens); assay: Inhibition of chymotrypsin like activity of 20S proteasome (unknown origin) using suc-leu-leu-val-tyr-AMC as substrate at 10 uM after 40 mins in presence of calcium by fluorescence assay; how it was run: as §1
[4] = molecular target: T1, Proteasome Macropain subunit MB1 (Homo sapiens); assay: Inhibition of chymotrypsin like activity of 20S proteasome (unknown origin) using suc-leu-leu-val-tyr-AMC as substrate at 10 uM after 40 mins in presence of iron by fluorescence assay; how it was run: as §1
[5] = molecular target: T2, Proteasome Macropain subunit MB1 (Homo sapiens, UniProt P28074); assay: Inhibition of chymotrypsin like activity of 20S proteasome (unknown origin) using suc-leu-leu-val-tyr-AMC as substrate after 40 mins in presence of 100 nM copper by fluorescence assay
T2 sequence (P28074 whole entry): T1 sequence (whole entry)
How it was run: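 Dose-response format in which compound concentration was varied with copper chloride fixed at 100 nM. Compound and copper were pre-equilibrated 40 min with gentle shaking in 50 mM Tris pH 7.6, final DMSO below 2%. 20S proteasome and suc-LLVY-AMC were added and run 2 h at 37 °C. AMC fluorescence was read at 340/460 nm, and IC50 was taken from the curve.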

[6] = molecular target: T1, Proteasome Macropain subunit MB1 (Homo sapiens); assay: Inhibition of chymotrypsin like activity of 20S proteasome (unknown origin) using suc-leu-leu-val-tyr-AMC as substrate at 10 uM after 40 mins in presence of copper by fluorescence assay

| SMILES | inhibition [1] [%] | inhibition [2] | inhibition [3] | inhibition [4] | IC50 [5] [µM] | inhibition [6] |
| --- | --- | --- | --- | --- | --- | --- |
| CCN(CC)C(=S)SSC(=S)N(CC)CC | 92 | Active | Active | Active | – | Active |
| OCc1cc(O)c(CO)nn1 | > 80 | Active | Active | Active | – | Active |
| O=c1oc2c(cc1O)oc(=O)c1cc(O)c(O)c(O)c12 | > 80 | Active | Active | Active | – | Active |

The next lines start with the values.

| inhibition [1] [%] | inhibition [2] | inhibition [3] | inhibition [4] | IC50 [5] [µM] | inhibition [6] | SMILES |
| --- | --- | --- | --- | --- | --- | --- |
| > 80 | Active | Active | Active | 3 | Active | O=C1COc2c1ccc(O)c2O |
| > 80 | Active | Active | Active | – | Active | O=C1c2c(O)cc(O)cc2OCC1c1ccc(O)cc1 (stereo unspecified) |
| > 80 | Active | Active | Active | – | Active | O=C(O)c1ccc(O)c(O)c1 |
| > 80 | Active | Active | Active | – | Active | NC(=O)SCC(=O)Nc1ccccc1C(=O)O |
